Rows were chosen to be rich in hits. Some 1.9% of all compounds tested hit in one or more screens of this group.
VIM-2 inh = blocks Pseudomonas aeruginosa VIM-2 metallo-beta-lactamase; purified VIM-2, nitrocefin hydrolysis, epi-absorbance fluorescence; inhibition, % at 5.6 µM; actives 0.89% (n = 290,000);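 active means inhibition above the mean of all tested compounds plus 3 SD, cutoff set per screening run, cut at about 7.5% in these data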;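 further: red hydrolysis product quenches plate fluorescence so inhibitors raise well fluorescence; 0% = enzyme with DMSO and 100% = DMSO without enzyme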
UBC9 SUMO inh = blocks human SUMOylation mediated by UBC9. P63279. HTRF SUMOylation assay, SAE1/SAE2 + UBC9, in vitro. inhibition, % at 35 µM. actives 0.36% (n = 290,000). AID 2006; in the data active means inhibition above about 50%, passing the limit was not always enough
Fh CTSL1 inh = counter-screen for PFM18AAP inhibitors: inhibitors of F. hepatica cathepsin L1 | recombinant F. hepatica cathepsin L1, Z-Leu-Arg-MCA fluorescence | inhibition, % at 5.96 µM | actives 0.49% (n = 300,000);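 active means inhibition above the mean of all tested compounds plus 3 SD, set per screening campaign, cut at about 17% in these data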;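 further: 0% = plate median of test compound wells and 100% = 1 µM Z-Phe-Ala-diazomethylketone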
IMP-1 inhibitor = inhibitors of Pseudomonas aeruginosa IMP-1 metallo-beta-lactamase | purified IMP-1, nitrocefin hydrolysis, epi-absorbance fluorescence | inhibition, % at 5.6 µM | actives 0.45% (n = 290,000);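 active means inhibition above the mean plus 3 SD of all compounds in the same screening run, cut at about 4.5% in these data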;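 further: 0% = IMP-1 with DMSO and 100% = DMSO wells lacking enzyme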
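Material – recombinant IMP-1 enzyme, purified · Amount – IMP-1 0.2 nM before substrate addition · Medium – HEPES buffer pH 7.1 with ZnSO4 and Brij 35 · Timing – 25 °C, 15 min preincubation, 25 min reaction · Measured by – plate fluorescence quenching by hydrolysis product, ex 480/em 530 nm · Read-out – percent enzyme inhibition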
T cell modulator = modulates CD8 T cell binding to vesicles; AID 2052; actives 0.068% (n = 330,000); 2C CD8+ T cell-vesicle binding, flow cytometry; active compounds read low; response (vesicle binding), % at 7 µM;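 active means response, share of CD8 T cells binding vesicles, and their 90th percentile fluorescence all below set limits, cut at about 80% in these data, passing the limit was not always enough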;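 further: values below 100% mean blocked vesicle binding to the CD8+ T cells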
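Material: murine 2C transgenic CD8+ T lymphocytes / Also added: QL9-peptide-loaded Drosophila micro-vesicles bearing Ld, ICAM-1 and B7-1 / Schedule: binding step 1.5 h, 37 °C, antibody labelling 20 min, ice / Signal: flow cytometry, PE anti-B7-1 (FL2) versus Alexa647 anti-CD8 (FL8), PFA-fixed / Evaluation: percent CD8+ FL2 mean versus row control / Benchmarks: naked versus QL9-loaded vesicles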
pCIP destab = compounds decreasing mouse p/CIP protein stability | actives 0.01% (n = 290,000) | Q05BA5 | F442A p/CIP-EGFP cells, EGFP fluorescence, 16 h | decrease of EGFP signal, % at 10 µM;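 active means EGFP signal decrease of at least 30% at 10 µM or well 3 SD below plate mean, unless failing retest; inactive means the rest, including hits failing retest or dose response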
Starred values were filed as active, the others as inactive; i = inactive; / = not tested or not shown.

SMILES	VIM-2 inh	UBC9 SUMO inh	Fh CTSL1 inh	IMP-1 inhibitor	T cell modulator	pCIP destab
O=C(CN1C(=O)NC2(CCCC2)C1=O)NNC(=O)c1ccccc1	/	/	-2	/	526	/
Cc1cc(N2CCN(c3ccccc3)CC2)n2c(n1)nc1ccccc12	11*	5	3	-4	171	-17
CCCOc1ccc(/C=C/C(=O)Nc2ccc([N+](=O)[O-])cc2)cc1	-1	11	6	-2	249	-8
CN(C)C(=O)c1cccc(-c2csc(N3CCC(C(N)=O)CC3)n2)c1	/	/	/	/	270	/
Cc1nc(-c2ccc([N+](=O)[O-])cc2)nc2[nH]ccc(=O)c12	9.7*	6	/	0	147	8
O=C(Nc1ccc(N2CCOCC2)cc1)c1cccc(S(=O)(=O)N2CCC(Cc3ccccc3)CC2)c1	-1	6	-3	-1	202	-13
Cc1nc(Sc2ccccc2)c(C#N)c(C)c1[N+](=O)[O-]	8.6*	2	5	-3	907	7
COC(=O)c1ccc(NC(=O)CCN2CCOCC2)cc1	-3	8	4	-4	313	-13
N#Cc1cc2c(=O)n3ccccc3nc2n(Cc2ccco2)c1=NC(=O)c1ccco1	-1	52*	-7	-2	198	-6
O=C(NNC(=O)C12CC3CC(CC(C3)C1)C2)c1ccccc1[N+](=O)[O-]	-1	1	-1	-5	169	-10
Cn1c(Cn2nnc3ccccc32)nnc1SCC(=O)N1c2ccccc2Sc2ccccc21	0	15	17*	-2	617	-5
CC(C)(C)c1ccc(C(=O)Nc2ccc3c(c2)C(=O)NC3=O)cc1	-1	16	-2	-2	351	2
CCOc1ccc(/C=C2\SC(=S)N(C(C(=O)O)c3ccccc3)C2=O)cc1OC (stereo not given)	-1	25	5	-2	112	-6
COc1cc(/C=C2/NC(=O)N(Cc3ccccc3F)C2=O)ccc1O	0	-5	0	-2	794	-5
COc1ccccc1N1CC(C(=O)Nc2nnc(SCc3ccccn3)s2)CC1=O (stereo not given)	-2	-9	-3	-1	351	-1
Cc1ccc2[nH]c(=O)c3cc(C(=O)N(CCCOC(C)C)Cc4ccco4)sc3c2c1	8.1*	8	2	-3	501	-16
COc1ccc(C(=O)Nc2c(O)ccc3ccccc23)cc1	/	/	1	/	329	/
CN1CCN(CCCNC(=O)c2ccc3c(Cl)c4c(nc3c2)CCCC4)CC1	9.4*	10	-1	0	i	5
O=C(NNC(=O)c1ccccc1Br)c1cnccn1	/	/	/	/	176	/
Cn1c(C(=O)N2CCN(C3CCCCC3)CC2)cc2c(=O)n(C)c3ccccc3c21	3	3	/	-2	/	-12
CC(=O)Nc1ccc2nc3ccccc3nc2c1	4	92*	-1	-1	953	-6
CCCc1cc(NCC2CCCO2)n2c(nc3ccccc32)c1C#N (stereo not given)	8.7*	31	3	-1	267	-2
NC(=O)c1ccc(OCC(F)(F)F)nc1	-3	-6	-1	-2	460	1
CCC1CCC(C(=O)NC(CCSC)C(=O)NCCc2ccc(S(N)(=O)=O)cc2)CC1 (stereo not given)	-1	11	3	0	0	-8
COc1ccc(-n2ncc3c2CC(C)(C)CC3NC(=O)c2cnc(C)cn2)cc1 (stereo not given)	-2	1	-5	-1	256	-4
SMILES	VIM-2 inh	UBC9 SUMO inh	Fh CTSL1 inh	IMP-1 inhibitor	T cell modulator	pCIP destab
O=C1CC(c2ccc(O)c(O)c2)Oc2c1ccc(O)c2O (stereo not given)	/	73*	0	/	210	-7
O=C(N/N=C/C(Br)=C/c1ccccc1)c1ccc([N+](=O)[O-])cc1	0	16	-1	42*	330	0
Cc1ccccc1/C=C/c1cc[n+](C)cc1	0	14	3	-2	281	6
Cc1ccccc1NC(=O)CSc1nnc(-c2ccco2)c(-c2ccco2)n1	-1	65*	7	-1	i	-21
Cn1c(=O)c(NC2CCCCC2)c2c3c(cccc31)C(=O)c1ccccc1-2	7	25	/	5.9*	/	i
Cc1onc(-c2ccccc2Cl)c1C(=O)Nc1ccccc1N1CCOCC1	-6	14	-7	-4	170	-4
CCc1ccccc1N(C(=O)c1ccco1)C(C(=O)NC1CCCC1)c1cccnc1 (stereo not given)	-2	2	3	-1	225	-6
CC1CC(C)CN(S(=O)(=O)c2cccc(C(=O)OCCN3CCCC3=O)c2)C1 (stereo not given)	-3	-4	18*	-3	467	-11
CCOc1cc(N2CCOCC2)c(OCC)cc1NC(=O)COC(=O)[C@@H]1CCCN1S(=O)(=O)c1ccccc1F	-3	0	80*	-3	179	-4
CC(C)OCCCNC(=O)CCCC(=O)Nc1ccc(OCCc2ccccc2)cc1	1	-3	5	-1	292	-6
Cc1cc(C2=CC(=O)C[C@H](c3ccc4c(c3)OCO4)C2)ccc1F	/	/	/	/	370	/
CC1(CC(=O)N/N=C/c2cc3c(cc2Br)OCO3)OCCO1	-6	-2	17*	-6	235	-2
CCOC(=O)N1CCC(NC(=O)CC2C(=O)NCCN2Cc2ccccc2)CC1 (stereo not given)	-1	6	-4	-1	671	-7
COc1ccc(OC)c(C=NNC(=O)c2ccc(NS(=O)(=O)c3cccs3)cc2)c1	/	/	/	/	457	/
Cn1c2ccc(Br)cc2c2nnc(SCC(=O)O)nc21	9.8*	0	-3	2	206	12
O=C(/C=C/c1ccc(NC(=O)c2ccccc2-c2ccccc2C(=O)O)cc1)c1ccccc1	4	37	6	-1	626	4
c1cc(Nc2ncnc3sc4c(c23)CCC4)ccn1	1	54*	4	-2	107	-3
CCOC(=O)C1CCN(c2ncnc3c2[nH]c2cccc(OC)c23)CC1	8.4*	37	3	-3	310	-3
CN(CCO)c1ccc([N+](=O)[O-])cc1C(=O)O	1	-4	1	-2	172	-10
CSCCC(NC(=O)c1cccc(S(=O)(=O)N2CCOCC2)c1)C(=O)Nc1cccc(C)c1 (stereo not given)	-4	3	3	-2	653	-10
CC(CC1C(C#N)=C(N)SC(N)=C1C#N)c1ccccc1 (stereo not given)	-2	14	2	5.1*	738	-26
